From PubChem BioAssay
Only some compounds are listed: those with a hit (about 2.2% of all), similar ones and a draw of the others.
E-sel TNF inh = blocks E-selectin expression induced by TNF alpha; AID 1246; hit rate 0.71% among 120,000; inhibition, % at 2 µM; HUVEC TNFa-induced E-selectin immunofluorescence, high content;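 active = inhibition above the batch mean plus 3 SD, and confirmed as a hit on visual image review, cut at about 43% in these data; inconclusive = passes the inhibition cutoff but fails visual image review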
PLK1 PBD inh = inhibitors of human Plk1 polo box domain binding; Plk1 PBD phosphopeptide binding, fluorescence polarization; inhibition, %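 (tested at about 20 µM)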; hit rate 0.13% among 97,000; in the data active = inhibition above about 34%, passing the limit was not always enough
PLK1 kinase inh = blocks human PLK1 kinase activity | P53350 | recombinant PLK1 kinase, TR-FRET peptide phosphorylation | inhibition, % at 10 µM | hit rate 0.53% among 97,000 | AID 619;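 active = inhibition of 50% or more in the single-concentration screen; inactive = inhibition below 50%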
FAK blocker = inhibitors of human focal adhesion kinase; biochemical FAK kinase activity assay; inhibition, %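 (tested at 7 µM)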; hit rate 0.84% among 97,000; in the data active = inhibition above about 19%
Target sequence (Q05397 whole entry, looked up): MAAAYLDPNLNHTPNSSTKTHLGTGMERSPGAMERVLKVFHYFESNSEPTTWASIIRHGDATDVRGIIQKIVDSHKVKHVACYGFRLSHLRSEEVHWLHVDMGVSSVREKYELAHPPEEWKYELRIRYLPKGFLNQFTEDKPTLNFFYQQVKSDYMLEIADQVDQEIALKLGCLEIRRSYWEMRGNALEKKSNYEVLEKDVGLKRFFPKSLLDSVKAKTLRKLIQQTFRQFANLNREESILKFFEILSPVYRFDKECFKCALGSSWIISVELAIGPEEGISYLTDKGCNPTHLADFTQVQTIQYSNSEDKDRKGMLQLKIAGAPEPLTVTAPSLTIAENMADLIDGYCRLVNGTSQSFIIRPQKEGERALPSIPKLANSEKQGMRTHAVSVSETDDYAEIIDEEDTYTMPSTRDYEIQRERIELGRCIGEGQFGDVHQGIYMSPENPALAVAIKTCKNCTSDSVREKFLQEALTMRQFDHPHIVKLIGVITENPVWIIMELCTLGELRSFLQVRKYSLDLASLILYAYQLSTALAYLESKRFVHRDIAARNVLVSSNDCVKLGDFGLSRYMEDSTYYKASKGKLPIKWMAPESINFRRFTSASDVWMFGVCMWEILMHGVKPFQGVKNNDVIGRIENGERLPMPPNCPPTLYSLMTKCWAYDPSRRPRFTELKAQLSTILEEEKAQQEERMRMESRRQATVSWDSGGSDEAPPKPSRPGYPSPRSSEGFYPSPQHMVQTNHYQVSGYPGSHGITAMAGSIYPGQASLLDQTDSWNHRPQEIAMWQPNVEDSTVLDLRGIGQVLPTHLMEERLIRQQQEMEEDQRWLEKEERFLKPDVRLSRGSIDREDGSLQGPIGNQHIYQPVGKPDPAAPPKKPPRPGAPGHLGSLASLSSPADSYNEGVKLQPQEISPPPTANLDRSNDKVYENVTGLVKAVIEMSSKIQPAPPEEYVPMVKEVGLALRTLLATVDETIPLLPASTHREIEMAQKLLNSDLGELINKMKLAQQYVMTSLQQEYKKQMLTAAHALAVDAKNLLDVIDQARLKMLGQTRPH
cytoskel mod = alters cytoskeleton assembly in HUVEC cells; HUVEC TNFa F-actin phalloidin imaging, high content; inhibition, % at 2 µM; hit rate 0.18% among 91,000; AID 836;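 active = inhibition above the batch mean plus 3 SD and confirmed as a hit by visual image inspection, cut at about 30% in these data, passing the limit was not always enough; inconclusive = above the inhibition threshold but rejected on visual inspection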
HIV Rev-RRE inh = disrupts HIV-1 Rev binding to RRE RNA. Rev peptide-RRE RNA binding, FRET. hit rate 0.79% among 97,000. P05866. inhibition, % at 8 µM;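 active = inhibition above the screen-wide mean plus 3 SD, cut at about 35% in these data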
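assay system = Cy5-tagged RRE RNA duplex with fluorescein-tagged Rev peptide | incubation = 5 + 15 min at 25 °C | also added = labelled Rev peptide | measure = % inhibition of FRET ratio versus controls | benchmarks = DMSO wells as 0% and neomycin B wells as 100% inhibition | measured by = FRET fluorescence readout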
PLK1 confirm = PLK1 (human) kinase inhibition, confirmed; recombinant PLK1 kinase, TR-FRET peptide phosphorylation; inhibition, % at 10 µM; AID 744; hit rate 20% among 210; shares compounds with PLK1 kinase inh;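 active = inhibition at or above 50% in each of two repeat confirmation tests; inconclusive = one repeat below 50% inhibition, the other above; inactive = both repeats at or below 50% inhibition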
TR-FRET interf = counter-screen for Plk1 inhibitors: compound assay interference; inhibition (interference), % at 10 µM; shares compounds with PLK1 kinase inh; Plk1 TR-FRET assay interference, compound added post-reaction; 210 tested, under 10 active;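 active = both duplicate runs show 50% or greater inhibition; inconclusive = only one duplicate run shows over 50% inhibition; inactive = both runs show under 50% inhibition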
A number is an active result; n = inactive; u = inconclusive; x = no result given.

SMILES | E-sel TNF inh | PLK1 PBD inh | PLK1 kinase inh | FAK blocker | cytoskel mod | HIV Rev-RRE inh | PLK1 confirm | TR-FRET interf
COc1ccc(OCc2nnc3n2N=C(c2ccc(OC)cc2)CS3)cc1 | x | n | 83 | n | x | n | n | n
O=C(O)C1CCCCC1C(=O)NCc1cn2ccccc2n1 (stereo unspecified) | x | n | 71 | n | x | n | n | n
CNc1ccccc(C(=O)/C=C/c2ccccc2OC)c1=O | n | x | x | x | x | x | x | x
O=C(CCN(NC(=O)c1ccccc1)C1=NS(=O)(=O)c2ccccc21)NC1CCCCC1 | n | x | x | x | x | x | x | x
CCOC(=O)Cc1csc(NC(=O)c2csc(C)c2)n1 | n | n | n | n | n | n | x | x
O=C1CC(NN2CCCCC2)C(=O)N1c1ccccc1 (stereo unspecified) | n | x | x | x | x | x | x | x
CCc1cccc(OCC(=O)Nc2ccc(S(=O)(=O)Nc3onc(C)c3C)cc2)c1 | x | n | 75 | n | x | n | n | n
Cc1nc2ccc(NC(=O)c3cccs3)cc2c(=O)n1Cc1ccc(Cl)cc1 | n | n | 123 | n | n | n | n | n
COc1ccccc1N1CCN(S(=O)(=O)c2ccc(F)cc2)CC1 | n | n | 82 | n | n | n | n | n
C=CCNC(=O)c1c(-c2c(F)cccc2Cl)noc1C | n | n | n | n | x | n | x | x
COc1ccccc1Nc1nc(N)nc(CN2CCCCCC2)n1 | n | n | n | n | n | n | x | x
O=c1ncn(-c2ccccc2C(F)(F)F)c2ncccc12 | n | x | x | x | x | x | x | x
CCc1nnc(NC(=O)c2cccnc2SC)s1 | n | x | x | x | x | x | x | x
O=C(c1ccc(F)cc1)N1CCN(c2cc(=O)[nH]nc2-c2ccccc2)CC1 | n | n | 125 | n | n | n | n | n
CCSc1nnc(NC(=O)C(C)C)s1 | x | n | 71 | n | x | n | n | n
O=C(c1ccccc1)c1ccc2ccccc2n1 | n | n | n | n | n | n | x | x
CCCCCC(C)n1[nH]c(=O)c2c(C)cc(C)nc21 (stereo unspecified) | x | n | 86 | n | x | n | n | n
CC(C)Cc1nc2n[nH]c(N)c2c2c1COC(C)(C)C2 | n | n | 75 | n | n | n | u | n
O=C(O)c1ccccc1NS(=O)(=O)c1ccc2c3c(cccc13)C(=O)N2 | n | x | x | x | x | x | x | x
Cc1ccc(N(CC(=O)Nc2ccc(C)cc2C)S(=O)(=O)N2CCCC2)cc1 | n | n | 88 | n | n | n | n | n
Cc1ncc(N=Nc2ccc(F)cc2)c(-c2ccc(Cl)cc2)n1 | n | n | n | n | n | n | x | x
NC(=O)c1ccc(C(F)(F)F)n(Cc2ccc(Cl)cc2)c1=O | n | n | 81 | n | n | n | 56 | n
C/C(=N\n1cnnc1)c1ccccc1 | n | x | x | x | x | x | x | x
Cc1c(C(=O)OC(C)C)sc2nc[nH]c(=O)c12 | n | n | 77 | n | n | n | 69 | n
Cc1cccc(Cn2c(N3CCCCC3C)nc3c2c(=O)[nH]c(=O)n3C)c1 (stereo unspecified) | x | n | 83 | n | x | n | n | n
SMILES | E-sel TNF inh | PLK1 PBD inh | PLK1 kinase inh | FAK blocker | cytoskel mod | HIV Rev-RRE inh | PLK1 confirm | TR-FRET interf
Cc1cc(C(F)(F)F)c2c(N)c(C(=O)Nc3cc(C)on3)sc2n1 | n | n | n | n | n | n | x | x
CCN(CC)S(=O)(=O)c1ccc(C(=O)OCCN2C(=O)CCC2=O)cc1 | x | n | 74 | n | x | n | n | n
Cc1oc(-c2ccc(Cl)cc2)nc1CN1CCCC(C(=O)NCCCN2CCCC2=O)C1 (stereo unspecified) | x | n | 73 | n | x | n | n | n
N#CC1=C(N)SC(N)=C(C#N)C1c1c(Cl)cccc1Cl | x | n | n | n | n | n | x | x
CC1CCCCN1C(=O)Nc1cccc(C(F)(F)F)c1 (stereo unspecified) | n | x | x | x | x | x | x | x
CC(Oc1ccc(Cl)cc1Cl)C(=O)NCCCN1CCOCC1 (stereo unspecified) | x | n | 74 | n | x | n | n | n
CCOC(=O)C1CCN(C(=O)CN(c2ccc(OC)cc2)S(=O)(=O)c2c(C)nn(C)c2C)CC1 | x | n | 73 | n | x | n | n | n
CCn1c(=S)[nH]c2nc3c(cc2c1=O)CCCC3 | n | n | n | n | n | n | x | x
CCOC(=O)c1c(-c2ccncc2)csc1N | n | n | 70 | n | n | n | 66 | n
Cc1cc(C)c(S(=O)(=O)N2CCC(C(=O)NCc3ccc(Cl)cc3Cl)CC2)c(C)c1 | n | n | n | n | x | n | x | x
CCCCc1nc2n[nH]c(N)c2c2c1CSC(C)(C)C2 | n | n | 70 | n | n | n | n | n
CC(=O)N1CCc2cc(C(=O)CN3CCN(C(=O)c4ccco4)CC3)ccc21 | x | n | 70 | n | x | n | n | n
CCCCn1c(CN(Cc2ccccc2)Cc2ccccc2)nc2c1c(=O)n(C)c(=O)n2C | n | n | n | n | n | n | x | x
CCCCNc1c(N)n(CCCC)c(=O)[nH]c1=O | n | x | x | x | x | x | x | x
CC(=O)N1CCN(c2ccc(NCc3ccc(C)s3)cc2)CC1 | x | n | 77 | n | x | n | n | n
CCn1c(=O)cc(SCC(=O)N2CCN(c3ccccc3F)CC2)c2ccccc21 | n | n | n | n | n | n | x | x
COc1cc(CN2CCCC(CO)(Cc3ccccc3C)C2)cc2c1OCO2 (stereo unspecified) | n | x | x | x | x | x | x | x
NC(=O)c1ccc(C(F)(F)F)n(Cc2cccc(Cl)c2)c1=O | n | n | 75 | n | n | n | 62 | n
O=C(c1ccco1)N1CCN=C1SCc1ccccc1F | x | n | 78 | n | x | n | n | n
Cc1oc(-c2cccc(Cl)c2)nc1CN1CCC(C(=O)NCCCN2CCCC2=O)CC1 | x | n | n | n | n | n | x | x
CCCCn1c(N)c(S(=O)(=O)c2ccc(C)cc2)c2nc3ccccc3nc21 | n | x | x | x | x | x | x | x
COC(=O)c1sc2nc[nH]c(=O)c2c1C | x | n | 74 | n | n | n | 71 | n
C=CCn1c(SCc2cc(=O)n3ccsc3n2)nc2ccccc2c1=O | n | x | x | x | x | x | x | x
CCOC(=O)C1=C(CSc2nc3c(cc2C#N)CN(C)CC3)OC(N)=C(C#N)C1c1ccc(Cl)cc1 (stereo unspecified) | n | n | 116 | n | n | 58 | n | n
CCOCCn1c(CN(Cc2ccccc2)Cc2ccccc2)nc2c1c(=O)n(C)c(=O)n2C | x | n | 72 | n | x | n | n | n
SMILES | E-sel TNF inh | PLK1 PBD inh | PLK1 kinase inh | FAK blocker | cytoskel mod | HIV Rev-RRE inh | PLK1 confirm | TR-FRET interf
CC(=O)N1CCc2cc(C(=O)CN3CCC(C)CC3)ccc21 | x | n | 82 | n | x | n | n | n
NC(=O)c1cnn(Cc2ccc(Cl)cc2)c1N | n | n | n | n | n | n | x | x
Cc1noc(NC(=O)c2ccccc2Cl)c1C#N | n | n | n | n | n | n | x | x
O=C(O)CCc1ccc(-c2cccs2)n1-c1ccc(C(=O)O)cc1 | x | n | 96 | n | x | n | n | n
CCn1ccc(C(=O)Nc2ccc(Cl)cn2)n1 | x | n | 71 | n | x | n | n | n
COc1ccc(NC(=O)CC23CC4CC(CC(C4)C2)C3)cn1 | n | x | x | x | x | x | x | x
